# Ba/F3 V617F tox = loss of viability in JAK2V617F-driven Ba/F3 cells. Ba/F3 EpoR-JAK2V617F viability, ATP luminescence. inhibition, % at 5.6 µM. hit rate 1.1% among 220,000;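 active = inhibition above the campaign mean plus 3 SD over all tested compounds, cut at about 24% in these data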;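 note: cytokine-independent growth of Ba/F3 cells driven by EpoR plus mutant JAK2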
# APP transl inh = APP translation inhibition | SH-SY5Y APP 5'UTR-luciferase reporter, luminescence | inhibition, % at 2 µM | hit rate 0.82% among 190,000;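 active = inhibition above a set limit, derived from the sample mean plus 3 SD, cut at about 45% in these data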
# MT stabilizer = stabilizes microtubules in HeLa cells | HeLa tubulin immunostaining HCS, 24 h; share of cells brighter than vehicle mean+2SD | % tubulin-high responders, % at 10 µM | hit rate 0.83% among 200,000 | AID 2205;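 active = plate Z-score above 3 for both tubulin-high and condensed-nucleus cell shares, with cell loss under 80%, at 10 µM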;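 note: anti alpha tubulin signal scored within the nucleus-defined area of each cell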
# IEC-6 cytotox = IEC-6 cytotoxicity, counter-screen for KLF5 inhibitors; luminescence viability; hit rate 0.78% among 290,000; inhibition, % at 5 µM; AID 1825; in the data active = inhibition above about 22%
# BaF3 parental = parental Ba/F3 viability inhibition as JAK2V617F counter-screen | inhibition, % at 5.6 µM | CellTiter-Glo ATP luminescence | hit rate 1.1% among 220,000 | AID 1486;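 active = inhibition above a per-campaign cutoff, the mean inhibition of all tested compounds plus 3 SD, cut at about 27% in these data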
# bCat nuc transl = beta-catenin nuclear translocation modulation; hit rate 0.3% among 190,000; nuclear translocation activity, % at 5 µM; HeLa beta-catenin nuclear translocation, immunofluorescence imaging;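 active = nuclear translocation activity above 50% at 5 µM, with a well cell count of 50 or more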;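 note: per-cell ratio of nuclear to cytoplasmic median beta-catenin stain intensity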
#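 test system = HeLa cells, endogenous beta-catenin | dosing = single 5 µM dose plus 0.02–20 µM confirmation series | times = compound treatment 24 h, 37°C, 5% CO2 | technique = beta-catenin immunofluorescence imaging with DAPI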
# A number is an active result; - = inactive; . = no result given. In the library only some 2.2% were active in any assay of this set; here they are far more common.
SMILES,Ba/F3 V617F tox,APP transl inh,MT stabilizer,IEC-6 cytotox,BaF3 parental,bCat nuc transl
CCn1c(=O)c(=O)[nH]c2cc(C(=O)NC3CC3)ccc21,-,-,-,-,-,-
Cc1cc(C)cc(Nc2c3c(nc4ncnn24)CCC3)c1,-,-,12,-,-,-
CC(=O)Nc1ccc(S(=O)(=O)Nc2ccccc2C(=O)N2CCCCC2)cc1,.,.,.,-,.,.
COc1ccc(/C=N/NC(=O)c2[nH]nc3c2CCc2ccccc2-3)cc1OC,-,-,22,-,-,127
CCc1ccc(N2CC(C(=O)Nc3ccc(S(=O)(=O)NCC4CCCO4)cc3)CC2=O)cc1 (centres undefined),.,.,.,-,.,.
CCCCCc1ccc(OCCCC[n+]2cccc(C)c2)c(CCCCC)c1,102,-,56,-,95,-
N#C/C(=C\c1ccc([N+](=O)[O-])o1)C(=O)Nc1ccc(F)cc1,-,-,-,-,-,-
O=C(c1ccc2c(c1)OCO2)N1CCCC(c2ccccc2)C1 (centres undefined),-,-,-,-,33,-
CC[n+]1cccc(-c2nc3ccccc3s2)c1,34,-,-,-,44,.
CC(C)Oc1ccc(CCN=C(N)N=C(N)N)cc1Cl,-,-,-,-,36,-
COc1cc(C2=NOC(C(=O)NCc3cccnc3)C2)cc(OC)c1OC (centres undefined),.,.,.,-,.,.
O=C(/C=C/c1cccs1)Nc1ccc(Br)cn1,74,92,-,81,71,166
Cc1cccc(/C=C\c2nc3ccccc3c(=O)[nH]2)c1,-,-,12,-,-,-
CN1CCN(S(=O)(=O)c2ccc3c(c2)oc(=O)n3C)CC1,.,.,.,-,.,.
Cc1ccc(/C=N/NC(=O)CSc2nc3ccccc3c(=O)n2-c2ccccc2)s1,-,-,-,-,-,-
O=C(OC(C(=O)NCc1ccc2c(c1)OCO2)c1ccncc1)c1ccc(Cl)nc1 (centres undefined),-,-,-,-,81,-
Cc1cc(C2=NNC(=NC3CC3)SC2)c(C)n1-c1ccccc1F,-,69.5,-,-,-,.
N#Cc1ccc(N/N=C/c2cn(-c3ccccc3)nc2-c2ccccc2)c([N+](=O)[O-])c1,-,75,-,-,-,.
O=C(NC1CCCC1)C(c1ccc(F)cc1)N(C(=O)c1csnn1)C1CC1 (centres undefined),.,.,.,-,.,.
Cc1ccc(-n2nc3cc(C)c(NC(=S)NC(=O)/C=C/c4ccco4)cc3n2)cc1,68,-,-,-,63,-
CCOc1ccc(C2=CSC3=NCCN23)cc1,.,.,.,-,.,.
CC(C)(C)c1ccc(C2C(C(=O)c3ccco3)=C(O)C(=O)N2CC2CCCO2)cc1 (centres undefined),.,.,.,-,.,.
COc1cc(CN2CCNC(=O)C2CC(=O)NC2CCC2)cc(OC)c1 (centres undefined),.,.,.,-,.,.
COc1ccc(-c2nc(C)ncc2-c2csc(C)n2)c(O)c1,-,-,-,-,-,-
COc1cc([N+](=O)[O-])cc(/C=N/NC(=O)c2ccc(C)nc2)c1O,-,-,-,-,-,-
SMILES,Ba/F3 V617F tox,APP transl inh,MT stabilizer,IEC-6 cytotox,BaF3 parental,bCat nuc transl
Cc1n(CC(O)COCc2ccccc2)c2ccccc2[n+]1C (centres undefined),-,-,-,-,-,.
Cc1cccc(NC(=S)NC(=O)/C=C/c2ccco2)c1,72,62,22,79,78,52
O=C1NC(=O)C(CC(=O)N(Cc2ccco2)C2(C(=O)NC3CCCC3)CCCCC2)N1 (centres undefined),-,-,-,-,-,-
O=C(CS(=O)(=O)c1ccccc1)Nc1ccc(Cl)cn1,.,.,.,-,.,.
O=C1NC2c3ccccc3C(=O)N2c2c1cnn2-c1ccccc1 (centres undefined),-,-,11,-,-,-
c1ccc(-c2c[n+]3c(n2-c2ccccc2)SCC3)cc1,65.6,.,.,-,61.0,-
CCN1CCN(Cc2c(C(=O)N/N=C(\C)c3ccc(Cl)c(Cl)c3)nnn2-c2nonc2N)CC1,.,.,.,-,.,.
CC(Cn1cnc2ccccc21)C(=O)O (centres undefined),-,56,-,-,-,-
CN1CCc2c(sc(NC(=O)c3ccco3)c2C(N)=O)C1,.,.,.,-,.,.
C[N+]1(CCCOC(=O)C2(c3ccccc3)CCCC2)CCOCC1,-,-,-,-,58,-
CC(=O)OCCCCCCCCCCC[N+]1(C)CCCCC1,25,-,-,-,51,-
CCCN1CCC(NC23CC4CC(CC(C4)C2)C3)CC1,.,.,.,-,.,.
Cc1ccsc1C(=O)N(CC(C)C)c1c(N)n(Cc2ccccc2)c(=O)[nH]c1=O,.,.,.,-,.,.
COc1ccc(S(=O)(=O)NCC2CCCO2)cc1NC(=O)c1ccccc1F (centres undefined),.,.,.,-,.,.
COC(=O)c1cccn(CC(=O)c2ccc(Cl)cc2)c1=O,-,-,-,-,-,-
CCC1(C)Cc2c(sc3c2c2ncnn2c2nnc(SCC(=O)NCc4ccco4)n32)CO1 (centres undefined),-,-,13.3,-,-,-
S=C(Nc1ccc(Cl)cc1)N1CCN(C2CCCCC2)CC1,-,-,-,-,36.3,-
CC/C(=N\NC(=O)CCC(=O)NCc1ccccc1)c1ccc(O)cc1,-,-,11.6,-,-,-
CCCCCCCNC1=CC(=O)CC(c2ccco2)C1 (centres undefined),29,-,-,-,38,.
COc1ccc(S(=O)(=O)N2c3ccccc3OCC2C)cc1 (centres undefined),72.0,95.6,17.7,78.6,73.2,110.6
O=C1NCCCC1C(=O)N1CCN(C(c2ccccc2)c2ccccc2)CC1 (centres undefined),-,50.1,-,-,-,-
Cc1sc2ncnc(NCC3COc4ccccc4O3)c2c1C (centres undefined),53,-,-,-,73,-
C=CCNc1nc(-c2c(C)nc3ncccn23)cs1,.,.,.,-,.,.
O=C(O)CC1S/C(=N/N=C/C=C/c2ccccc2[N+](=O)[O-])NC1=O (centres undefined),-,-,-,-,-,-
COc1ccc(C2(C)NC(=O)N(CC(=O)Nc3ccc(Br)cc3F)C2=O)cc1OC (centres undefined),.,.,.,-,.,.
SMILES,Ba/F3 V617F tox,APP transl inh,MT stabilizer,IEC-6 cytotox,BaF3 parental,bCat nuc transl
O=C(CCN1C(=O)COc2ccccc21)N1CCN(c2ccccn2)CC1,-,-,-,-,88,.
O=C(/C=C/c1ccccc1)NC(=S)Nc1ccc(N2CCOCC2)c(Cl)c1,-,-,-,-,-,-
COc1ccccc1NC(=O)/C=C\c1ccco1,.,.,.,-,.,.
Cc1onc(-c2ccccc2Cl)c1C(=O)N(C)C1CCCCC1,67,-,-,-,62,.
c1ccc(-c2csc3ncnc(NCC4COc5ccccc5O4)c23)cc1 (centres undefined),72,-,-,-,71,-
CCOC(=O)Cc1ccc(NC(=O)c2ccccc2Br)cc1,-,-,-,-,-,-
